# Results pooled from the literature.
# Compare with care: the assays were run in different laboratories.
# Cell line: Vero
# Effect on: cell growth or viability
Compound,test,conditions,IC50
NC1=NN(c2ccccc2)C(=O)C1=NNc1ccc(N=Nc2ccccc2)cc1,,,44.6 µM
COc1cccc(CCNCc2c(N)nc(N)nc2-c2ccccc2)c1,SRB,,> 100 µM
COc1ccc(-c2csc(Nc3ccc4c(O)ncnc4c3)n2)cc1,MTT,,> 50 µM
Cc1ccc(C)n1-c1ccc(-c2nnc(S)s2)cc1,MTT,72 h,221 µM
Cc1[nH]c(=O)c(CNC(=O)c2ccc(C(F)(F)F)o2)c2c1CCCC2,MTT,72 h,> 50 µg/mL
Cc1cc(=O)[nH]n1C(=O)c1ccc(-n2c(C)ccc2C)cc1,MTT,72 h,202 µM
COc1ccccc1CCNCc1c(N)nc(N)nc1C1CCCCC1,SRB,,21 µM
Oc1ncnc2cc(Nc3nc(-c4ccc(F)cc4)cs3)ccc12,MTT,,> 50 µM
NNC(=O)c1ccncc1,MTT,72 h,> 450 µM
COc1cccc2c1C(=O)c1c(O)c3c(c(O)c1C2=O)C[C@@](O)(C(=O)CO)C[C@@H]3O[C@H]1C[C@H](N)[C@H](O)[C@H](C)O1,SRB,,0.68 µM
Nc1ccccc1-c1nc2cnccn2c1N,MTT,48 h,78 µM
NC1=C(Cl)C(=O)c2c(C(O)CO)c[nH]c2C1=O (stereo not drawn),MTT,72 h,> 19.5 µM
CCc1nc(N)nc(N)c1-c1ccc(Cl)cc1,SRB,,27 µM
CC(C)(C)Nc1c(-c2ccccc2[N+](=O)[O-])nc2cnccn12,MTT,48 h,> 100 µM
Oc1ncnc2cc(Nc3nc(-c4ccc(Cl)cc4)cs3)ccc12,MTT,,> 50 µM
Cc1[nH]c(=O)c(CNC(=O)c2ccc([N+](=O)[O-])o2)c2c1CCCC2,MTT,72 h,> 50 µg/mL
Nc1ccc(-c2nc3cnccn3c2NC2CCCCC2)cc1,MTT,48 h,75 µM
Oc1ccc(-c2csc(Nc3ccc4c(O)ncnc4c3)n2)cc1,MTT,,> 50 µM
N#Cc1nn(-c2ccc(N=Nc3ccccc3)cc2)c(=N)n(S(=O)(=O)c2ccc(N)cc2)c1=O,,,55.2 µM
Nc1ccc(-c2nc3ccccn3c2N)cc1,MTT,48 h,88 µM
Nc1nc(N)c(CNCCc2ccccc2F)c(C2CCCCC2)n1,SRB,,22 µM
O=[N+]([O-])c1ccc(-c2csc(Nc3ccc4c(O)ncnc4c3)n2)cc1,MTT,,> 50 µM
O=[N+]([O-])c1ccc(/C(O)=C/C(=S)S)cc1,MTT,48 h,255 µg/mL
O=[N+]([O-])c1ccc(-c2nc3ccccn3c2NC2CCCCC2)cc1,MTT,48 h,85 µM
COc1ccc(CCNCc2c(N)nc(N)nc2-c2ccccc2)cc1,SRB,,> 100 µM
Cc1ccc(C)n1-c1ccc(-c2nnc(-c3ccccc3Cl)[nH]2)cc1,MTT,72 h,222 µM
Nc1c(-c2ccc([N+](=O)[O-])cc2)nc2ccccn12,MTT,48 h,74 µM
Nc1nc(N)c(CNCCc2ccc(Cl)cc2Cl)c(C2CCCCC2)n1,SRB,,16 µM
CN(C)c1ccc(-c2nc3ccccn3c2N)cc1,MTT,48 h,70 µM
COc1ccccc1CCNCc1c(N)nc(N)nc1-c1ccccc1,SRB,,> 100 µM
Nc1ccc(-c2csc(Nc3ccc4c(O)ncnc4c3)n2)cc1,MTT,,> 50 µM
Nc1nc(N)c(CNCCc2ccc(Cl)cc2)c(C2CCCCC2)n1,SRB,,23 µM
CN(C)c1ccc(-c2nc3cnccn3c2N)cc1,MTT,48 h,91 µM
